Measurements from ChEMBL document CHEMBL3102757, “Synthesis and evaluation of the antiparasitic activity of bis-(arylmethylidene) cycloalkanones” (Eur J Med Chem, 2014).
Calls of active or inactive are those of the source. No cut-off for these calls is given here.

Legend:
[1] = Selectivity index, ratio of CC50 for mouse peritoneal macrophages to IC50 for Leishmania amazonensis IFLA/BR/1967/PH-8 promastigotes; assay type: functional
Summary of the method: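 Ratio of peritoneal macrophage CC50 (MTT, 24 h) to promastigote IC50 (MTT, 48 h).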

[2] = Cytotoxicity against mouse peritoneal macrophages after 24 hrs by MTT assay; assay type: cell-based, Peritoneal macrophage cell
Summary of the method: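 Murine peritoneal macrophages (5×10^5) cultured 24 h with a range of compound concentrations. Viability read by MTT, given as % lysis relative to cultures treated with amphotericin B (1 µg/mL).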

Leishmania amazonensis = assay: Antileishmanial activity against Leishmania amazonensis IFLA/BR/1967/PH-8 promastigotes assessed as parasite growth inhibition after 48 hrs by MTT assay; conditions: IFLA/BR/1967/PH-8, 48 h
[3] = target: T1, Glutathione reductase, mitochondrial (Homo sapiens, UniProt P00390); assay: Inhibition of human recombinant glutathione reductase using glutathione as substrate preincubated for 30 mins by colorimetric assay
T1 sequence (P00390 whole entry): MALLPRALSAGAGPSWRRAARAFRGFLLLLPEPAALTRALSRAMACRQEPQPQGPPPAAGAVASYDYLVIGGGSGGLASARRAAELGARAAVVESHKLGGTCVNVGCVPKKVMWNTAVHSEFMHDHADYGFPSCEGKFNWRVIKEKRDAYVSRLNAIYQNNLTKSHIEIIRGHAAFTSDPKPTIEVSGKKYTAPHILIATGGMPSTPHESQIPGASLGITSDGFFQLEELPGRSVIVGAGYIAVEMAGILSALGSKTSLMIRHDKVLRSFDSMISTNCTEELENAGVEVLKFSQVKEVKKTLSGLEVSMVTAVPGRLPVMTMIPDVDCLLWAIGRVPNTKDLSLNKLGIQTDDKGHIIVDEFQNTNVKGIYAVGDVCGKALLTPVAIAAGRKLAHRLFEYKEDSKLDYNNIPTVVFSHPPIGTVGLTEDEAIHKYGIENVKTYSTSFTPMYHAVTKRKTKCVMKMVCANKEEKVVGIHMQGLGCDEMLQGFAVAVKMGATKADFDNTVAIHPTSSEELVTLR
Summary of the method: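 Recombinant human glutathione reductase (10 mU) in 100 mM potassium phosphate pH 7.0, 1 mM EDTA, 400 µM NADPH. Pre-incubated with compound 30 min at 27 °C. Started with oxidized glutathione (10 µL of 1 mM stock). […] Carmustine positive control.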

Trypanothione reductase = Trypanothione reductase (Trypanosoma cruzi, UniProt P28593); assay: Inhibition of Trypanosoma cruzi trypanothione reductase expressed in Escherichia coli BL21(DE3) assessed as reduction of oxidized trypanothione preincubated for 30 mins measured for 30 mins by spectrophotometric analysis
Trypanosoma cruzi = assay: Trypanocidal activity against Trypanosoma cruzi Tulahuen amastigotes infected in mouse L929 cells assessed as parasite growth inhibition after 7 days by beta-galactosidase assay; assay type: functional, organism-based; conditions: L929, 168 h
Summary of the method: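 L-929 fibroblasts (4.0×10^3/well) infected with β-galactosidase-expressing Tulahuen trypomastigotes (4.0×10^4/well) for 2 h, then washed. Compounds added at 48 h, in tetraplicate, RPMI without phenol red plus 10% FBS. After 7 days, chlorophenol red β-D-galactopyranoside (100 µM) and 0.1% Nonidet P-40 added overnight at 37 °C. Read at 570 nm as % growth inhibition. Benznidazole control.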

[4] = Selectivity index, ratio of CC50 for mouse L929 cells to IC50 for Trypanosoma cruzi Tulahuen amastigotes; assay type: functional
Summary of the method: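 Ratio of L-929 CC50 (alamarBlue, 96 h) to amastigote IC50 from the β-galactosidase infection assay.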

[5] = Cytotoxicity against mouse L929 cells after 96 hrs by Alamar blue assay; assay type: cell-based
Summary of the method: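 L-929 fibroblasts seeded at 4.0×10^3 per well, same culture timing as the infection assay, exposed to rising concentrations for 96 h in tetraplicate. alamarBlue added, absorbance at 570 and 600 nm after 4–6 h. Viability as % reduction versus untreated cells. CC50 by linear interpolation.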

[6] = target: Cruzipain (Trypanosoma cruzi) (UniProt P25779); assay: Inhibition of Trypanosoma cruzi recombinant cruzaine using Z-FR-AMC as substrate at 100 uM preincubated for 10 mins measured for 5 mins by spectrophotometric analysis in presence of triton relative to DMSO-treated control
Summary of the method: (§1)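 Fluorescence at ex 340/em 440 nm followed 5 min. Compounds screened at 100 µM. The main screen used 0.01% Triton without pre-incubation. Checks used 0.1% or no Triton and a 10-min pre-incubation. Triplicates, activity versus DMSO control.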

[7] = target: Cruzipain (Trypanosoma cruzi) (UniProt P25779); assay: Inhibition of Trypanosoma cruzi recombinant cruzaine using Z-FR-AMC as substrate at 100 uM preincubated for 10 mins measured for 5 mins by spectrophotometric analysis relative to DMSO-treated control; summary of the method: as §1

Sequence of Cruzipain (Trypanosoma cruzi) (P25779 123-467 limits assumed): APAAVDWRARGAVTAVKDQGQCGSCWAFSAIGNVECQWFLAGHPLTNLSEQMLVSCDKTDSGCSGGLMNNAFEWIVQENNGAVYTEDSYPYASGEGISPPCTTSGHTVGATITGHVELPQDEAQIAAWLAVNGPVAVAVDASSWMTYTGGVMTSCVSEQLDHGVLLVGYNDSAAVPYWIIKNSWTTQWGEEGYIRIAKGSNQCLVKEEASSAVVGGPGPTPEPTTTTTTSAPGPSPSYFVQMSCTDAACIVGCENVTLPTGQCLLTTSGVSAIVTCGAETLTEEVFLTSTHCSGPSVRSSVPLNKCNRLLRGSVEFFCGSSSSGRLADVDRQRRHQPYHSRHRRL
Sequence of Trypanothione reductase (P28593 whole entry): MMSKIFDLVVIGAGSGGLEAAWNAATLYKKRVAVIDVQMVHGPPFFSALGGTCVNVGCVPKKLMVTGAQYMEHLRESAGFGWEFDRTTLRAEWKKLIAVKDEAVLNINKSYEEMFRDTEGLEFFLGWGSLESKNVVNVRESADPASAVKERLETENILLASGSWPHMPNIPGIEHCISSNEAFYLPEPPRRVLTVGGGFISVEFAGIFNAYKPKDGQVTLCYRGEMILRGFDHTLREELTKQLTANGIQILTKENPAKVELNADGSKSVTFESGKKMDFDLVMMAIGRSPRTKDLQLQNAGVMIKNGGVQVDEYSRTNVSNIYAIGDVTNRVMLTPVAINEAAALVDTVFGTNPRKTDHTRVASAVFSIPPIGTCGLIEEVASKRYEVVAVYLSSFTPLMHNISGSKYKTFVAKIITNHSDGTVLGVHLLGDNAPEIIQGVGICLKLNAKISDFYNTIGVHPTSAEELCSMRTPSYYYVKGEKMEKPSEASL

Structure (SMILES) | Ratio CC50/IC50 [1] | CC50 at 24 h [2] | IC50 (Leishmania amazonensis) | IC50 [3] | IC50 (Trypanothione reductase) | IC50 (Trypanosoma cruzi) | Ratio CC50/IC50 [4] | CC50 at 96 h [5] | inhibition [6] | inhibition [7]
C[C@@H]1[C@H](O)[C@@H](C)/C=C/C=C/C=C/C=C/C=C/C=C/C=C/[C@H](O[C@@H]2O[C@H](C)[C@@H](O)[C@H](N)[C@@H]2O)C[C@@H]2O[C@](O)(C[C@@H](O)C[C@@H](O)[C@H](O)CC[C@@H](O)C[C@@H](O)CC(=O)O[C@H]1C)C[C@H](O)[C@H]2C(=O)O [AMPHOTERICIN B] | 8.8 | 0.7 µM | 0.08 µM |  |  |  |  |  |  | 
CN(C)c1ccc(/C=C2\CC/C(=C\c3ccc(N(C)C)cc3)C2=O)cc1 | 0.4 | 17.6 µM | 44.1 µM | > 100 µM | > 100 µM | > 250 µM |  |  |  | 
O=C1/C(=C/c2ccnc3ccccc23)CC/C1=C\c1ccnc2ccccc12 | 0.8 | 3.7 µM | 4.9 µM | > 100 µM | > 100 µM | 7 µM | 3.6 | 25.3 µM |  | 
O=C1/C(=C/c2ccc(Cn3cc(-c4ccccc4)nn3)cc2)CC/C1=C\c1ccc(Cn2cc(-c3ccccc3)nn2)cc1 |  |  |  | > 100 µM | > 100 µM | > 250 µM |  |  |  | 
O=C1/C(=C/c2ccncc2)CCC/C1=C\c1ccncc1 | 19.9 | 23.9 µM | 1.2 µM | > 100 µM | 14.7 µM | > 250 µM |  |  | inactive | 66%
Cc1ccc(/C=C2\CC/C(=C\c3ccc(C)cc3)C2=O)cc1 | 0.7 | 39.4 µM | 52.6 µM | > 100 µM | > 100 µM | > 250 µM |  |  |  | 
CN(C)c1ccc(/C=C2\CCC/C(=C\c3ccc(N(C)C)cc3)C2=O)cc1 | 1.1 | 20.8 µM | 18.6 µM | > 100 µM | > 100 µM | > 250 µM |  |  |  | 
O=C(Cn1ccnc1[N+](=O)[O-])NCc1ccccc1 [BENZNIDAZOLE] |  |  |  |  |  |  | >262 | > 1000 µM |  | 
O=C1/C(=C/c2cccc3cnccc23)CC/C1=C\c1cccc2cnccc12 | 23.8 | 21.4 µM | 0.9 µM | > 100 µM | > 100 µM | 31.3 µM | 16 | 500 µM |  | 
O=C1/C(=C/c2ccc(Cn3cc(CCO)nn3)cc2)CC/C1=C\c1ccc(Cn2cc(CCO)nn2)cc1 | 1.2 | 60.4 µM | 50.9 µM | > 100 µM | > 100 µM | > 250 µM |  |  | inactive | 16%
